Measurements published in ChEMBL document CHEMBL4513216, “Probing the Open Global Health Chemical Diversity Library for Multistage-Active Starting Points for Next-Generation Antimalarials” (ACS Infect Dis, 2020).

Assay: Toxicity liver stage against HepG2, at 10uM
Assay type: cell-based
Parameters: test concentration 10 uM, cell line HepG2-A16-CD81EGFP
Details: human, HepG2-A16-CD81EGFP cells; read-out: INHIBITION
In short: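 Uninfected HepG2-A16-CD81EGFP cells, 3 × 10^3 per well, 1536-well, plated on prespotted compound at 10 μM final, parasite-free screening media added to match infected plates; puromycin 10 μM positive, DMSO 0.5% negative; run in parallel with 48 h PbLuc assay at 37 °C, 5% CO2; viability by CellTiter-Glo luminescence, normalized to controls.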

Structure (SMILES)	cytotoxicity at 10 µM [%]
CCc1nc(C2CCCN2CCCc2nc3ccccc3o2)no1 (stereo unspecified)	-7.92
CN(C)CC1CN(Cc2ccsc2)Cc2nccn2C1 (stereo unspecified)	1.72
CC(=O)N1CCCC(c2ccc(N3CCN(C)CC3)cn2)C1 (stereo unspecified)	-28.9
CC(C)CCN(C)Cc1ccccc1-c1nc(C(C)C)cc(=O)[nH]1	5.46
CCOc1cc(C)nc(N2CCN(C(C)c3nc(C)no3)CC2)n1 (stereo unspecified)	-1.67
O=C1CC2(CCN(C(=O)Cc3cc4c(cc3Cl)OCCO4)C2)C(=O)N1 (stereo unspecified)	12.7
Cc1nccc(-c2cccc(NCC(=O)N3CCc4sccc4C3)c2)n1	1.06
COc1cccc(CN2CCOC(c3cnccn3)C2)c1F (stereo unspecified)	8.63
CCc1ncc2c(n1)CN(Cc1nnc(C(C)C)o1)CC2	-4.54
COCCN1C[C@H]2CN(Cc3cccc(OC(F)(F)F)c3)CCN2C1=O	2.67
O=C(CNc1ccc(F)cc1OCC(F)(F)F)NCc1ccco1	7.35
COCC1(NC(=O)Nc2nc(C)ns2)CCCC1	0.512
CC(C)N1CCC(CC(=O)NC(C(=O)O)c2ccc(F)cc2)CC1 (stereo unspecified)	0.0453
Cc1nc(CN2CCN(c3ccc4nncn4n3)C(C)C2)oc1C (stereo unspecified)	-2.91
COCCN(CCOC)S(=O)(=O)N(C)Cc1ccncc1	8.07
O=C(Cc1nc(-c2ccncc2)n[nH]1)NCCCN1CCOCC1	-1.8
O=C(c1n[nH]cc1Br)N1CCOCC1	5.31
CCc1ncc(C(=O)N2CCOCC2c2c(C)n[nH]c2C)s1 (stereo unspecified)	-5.61
COc1cc(N2CCC3(CCCN(C(=O)c4cccnc4)C3)C2)ncn1 (stereo unspecified)	-149
CN1C(=O)C2(CC(=O)Nc3[nH]ncc32)c2cc(Cl)ccc21 (stereo unspecified)	-1.89
Cc1csc(Nc2nccnc2C2CCCN2CC(N)=O)n1 (stereo unspecified)	-20.8
CC(O)CCN(C)c1nc2ccccc2c(=O)[nH]1 (stereo unspecified)	12.6
CCOc1ccc(C(=O)N2CCCS2(=O)=O)cc1OC	-7.42

Structure (SMILES)	cytotoxicity at 10 µM [%]
Cc1cc(NCCc2nc(C)cs2)nc(-c2cccnc2)n1	1.02
Cc1nc2c(c(N(C)CC3Cc4ccccc4CN3C)n1)CCNCC2 (stereo unspecified)	-29
CCOC(=O)c1cc2c(=O)[nH]c(=O)n(CCc3ccccc3)c2nc1C	-6.28
Cn1cnnc1C1CCN(C(=O)COCc2ccccc2Cl)CC1	-6.07
CCC[C@@H]1CN(Cc2c[nH]nc2-c2ccc(F)cc2)C[C@H]1NS(C)(=O)=O	3.25
CCCN(CC1COc2ccccc2O1)C(=O)C1=NN(C)C(=O)CC1 (stereo unspecified)	-41
O=C(Cn1cnnn1)NCC1(O)CCCc2ccccc21 (stereo unspecified)	-42.3
Cn1ncc2c(=O)[nH]c(CN3CCCC3c3ccccc3Cl)nc21 (stereo unspecified)	-4.8
CCn1nnc2c1C(COC)CN(Cc1ccsc1)C2 (stereo unspecified)	2.3
CCCc1nc(C(=O)N(C)Cc2cc(CC)no2)cs1	6.75
CC(C)c1csc(NC(=O)NC2CCCN(c3cnn(C)c3)C2)n1 (stereo unspecified)	15
CC[C@@H](C)[C@H](NC(=O)CCn1cc(C(C)=O)c2ccccc21)C(=O)O	-5.27
Cc1nc(C)n(C2CCCN(C(=O)CCc3cscn3)C2)n1 (stereo unspecified)	6.74
CC(CS(C)(=O)=O)N(C(=O)CCc1cccc(F)c1)C1CC1 (stereo unspecified)	-6.77
CN(CCc1cn[nH]c1)C(=O)C(c1ccc(F)cc1)N(C)C (stereo unspecified)	-19.5
O=C(NCC1(CO)CC1)c1ccccc1F	9.99
CC(C)NC(=O)[C@H]1C[C@H]2NCCO[C@@H]2C1	-134
O=C(NS(=O)(=O)c1ccccc1)c1ccccc1F	11.4
COc1cccc(OCC2CCCN(c3cc(C(N)=O)ccn3)C2)c1 (stereo unspecified)	2.13
c1cnc(N2CCC3(CCCN(CC4CC4)C3)CC2)nc1	-3.24
CN(Cc1ccc2c(c1)OCO2)C(=O)C1CC(c2cccc(F)c2)=NO1 (stereo unspecified)	10.7
Cc1nnc(CN2CCCC2c2ccc(Cl)c(Cl)c2)o1 (stereo unspecified)	-1.7
CCc1nnc(CN(C)C(=O)CN2CC(c3ccccc3)CC2=O)o1 (stereo unspecified)	-2.96
